Experimental data reported in ChEMBL document CHEMBL1134575, “Synthesis, molecular modeling, and structure-activity relationship of benzophenone-based CAAX-peptidomimetic farnesyltransferase inhibitors” (J Med Chem, 2001).
pIC50: −log10 of the molar value.

biological target: T1, Farnesyltransferase (Saccharomyces cerevisiae S288c, UniProt P22007+P29703); assay: Inhibitory activity against farnesyltransferase.; assay type: protein-complex assay; details: not given
T1 sequence (P29703 whole entry): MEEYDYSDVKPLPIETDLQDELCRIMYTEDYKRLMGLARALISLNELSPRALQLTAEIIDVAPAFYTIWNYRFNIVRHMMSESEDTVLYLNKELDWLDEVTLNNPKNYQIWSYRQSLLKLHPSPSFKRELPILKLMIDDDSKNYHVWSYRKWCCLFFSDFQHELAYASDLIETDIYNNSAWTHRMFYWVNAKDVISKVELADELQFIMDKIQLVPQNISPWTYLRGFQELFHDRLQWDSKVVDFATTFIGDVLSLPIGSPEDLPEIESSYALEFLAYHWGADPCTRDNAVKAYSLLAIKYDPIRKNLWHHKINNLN
T1 sequence (P22007 whole entry): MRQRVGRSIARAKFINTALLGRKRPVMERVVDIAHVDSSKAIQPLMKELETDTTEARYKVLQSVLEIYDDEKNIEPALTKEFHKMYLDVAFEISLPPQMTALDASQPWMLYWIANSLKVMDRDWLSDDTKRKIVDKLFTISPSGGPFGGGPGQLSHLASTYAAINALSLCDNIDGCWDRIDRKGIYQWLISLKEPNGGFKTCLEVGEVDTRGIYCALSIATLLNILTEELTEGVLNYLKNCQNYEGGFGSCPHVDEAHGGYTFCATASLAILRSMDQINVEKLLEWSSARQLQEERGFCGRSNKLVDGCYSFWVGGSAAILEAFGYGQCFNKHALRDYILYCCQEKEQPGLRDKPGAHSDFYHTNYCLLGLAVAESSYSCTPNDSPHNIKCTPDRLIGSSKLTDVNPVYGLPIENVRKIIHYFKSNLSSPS
In short: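 Yeast FTase, GST fused at the N-terminus of the β-subunit, expressed in E. coli DH5α and purified on glutathione-agarose. Buffer: 50 mM Tris/HCl pH 7.4, 5 mM MgCl2, 10 μM ZnCl2, 5 mM DTT. Substrates: 7 μM dansyl-GCVLS, 20 μM FPP. Inhibitor in 1% DMSO. IC50 from initial velocities at four or five concentrations, three independent runs, mean ± SD.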

Row | pIC50 | SMILES
1 | 5.62 | N[C@@H](CS)C(=O)Nc1ccc(NC(=O)Cc2cc(Cl)ccc2Cl)c(C(=O)c2ccccc2)c1
2 | 6.26 | COc1ccc(CC(=O)Nc2ccc(NC(=O)[C@@H](N)CS)cc2C(=O)c2ccccc2)cc1
3 | 5.89 | N[C@@H](CS)C(=O)Nc1ccc(NC(=O)CCc2ccccc2)c(C(=O)c2ccccc2)c1
4 | 6.32 | N[C@@H](CS)C(=O)Nc1ccc(NC(=O)Cc2ccc(Cl)c(Cl)c2)c(C(=O)c2ccccc2)c1
5 | 6.38 | N[C@@H](CS)C(=O)Nc1ccc(NC(=O)Cc2cccc(Cl)c2Cl)c(C(=O)c2ccccc2)c1
6 | 6.27 | N[C@@H](CS)C(=O)Nc1ccc(NC(=O)Cc2cc(Cl)cc(Cl)c2)c(C(=O)c2ccccc2)c1
7 | 6.19 | N[C@@H](CS)C(=O)Nc1ccc(NC(=O)Cc2ccccc2)c(C(=O)c2ccccc2)c1
8 | 6.27 | Cc1cccc(CC(=O)Nc2ccc(NC(=O)[C@@H](N)CS)cc2C(=O)c2ccccc2)c1
9 | 7.11 | Cc1ccc(CC(=O)Nc2ccc(NC(=O)[C@@H](N)CS)cc2C(=O)c2ccccc2)cc1
10 | 7.12 | N[C@@H](CS)C(=O)Nc1ccc(NC(=O)Cc2ccc(Br)cc2)c(C(=O)c2ccccc2)c1
11 | 6.14 | N[C@@H](CS)C(=O)Nc1ccc(NC(=O)Cc2ccc(C(F)(F)F)cc2)c(C(=O)c2ccccc2)c1
12 | 6.98 | N[C@@H](CS)C(=O)Nc1ccc(NC(=O)Cc2ccc(Cl)cc2)c(C(=O)c2ccccc2)c1
13 | 6.92 | N[C@@H](CS)C(=O)Nc1ccc(NC(=O)Cc2ccc(Cl)cc2Cl)c(C(=O)c2ccccc2)c1
14 | 6.94 | N[C@@H](CS)C(=O)Nc1ccc(NC(=O)Cc2ccc([N+](=O)[O-])cc2)c(C(=O)c2ccccc2)c1
15 | 6.34 | N[C@@H](CS)C(=O)Nc1ccc(NC(=O)Cc2ccc3ccccc3c2)c(C(=O)c2ccccc2)c1
16 | 6.47 | N[C@@H](CS)C(=O)Nc1ccc(NC(=O)Cc2c(Cl)cccc2Cl)c(C(=O)c2ccccc2)c1
17 | 6.42 | N[C@@H](CS)C(=O)Nc1ccc(NC(=O)Cc2cccc3ccccc23)c(C(=O)c2ccccc2)c1
18 | 6.40 | Cc1ccccc1CC(=O)Nc1ccc(NC(=O)[C@@H](N)CS)cc1C(=O)c1ccccc1

Continued, molecule first:

Row | SMILES | pIC50
19 | COC(=O)CCCC(=O)Nc1ccc(NC(=O)[C@@H](N)CS)cc1C(=O)c1ccccc1 | 5.62
20 | N[C@@H](CS)C(=O)Nc1ccc(NS(=O)(=O)Cc2ccccc2)c(C(=O)c2ccccc2)c1 | 7.07
21 | N[C@@H](CS)C(=O)Nc1ccc(NC(=O)c2ccccc2)c(C(=O)c2ccccc2)c1 | 5.32
22 | N[C@@H](CS)C(=O)Nc1ccc(NC(=O)C(=O)c2ccccc2)c(C(=O)c2ccccc2)c1 | 5.85
23 | N[C@@H](CS)C(=O)Nc1ccc(NC(=O)c2cccc3ccccc23)c(C(=O)c2ccccc2)c1 | 5.34
24 | N[C@@H](CS)C(=O)Nc1ccc(NC(=O)C(c2ccccc2)c2ccccc2)c(C(=O)c2ccccc2)c1 | 7.44
25 | COC(=O)CCC(=O)Nc1ccc(NC(=O)[C@@H](N)CS)cc1C(=O)c1ccccc1 | 5.74
26 | CC(=O)Nc1ccc(NC(=O)[C@@H](N)CS)cc1C(=O)c1ccccc1 | 5.12
27 | CC(C(=O)Nc1ccc(NC(=O)[C@@H](N)CS)cc1C(=O)c1ccccc1)c1ccccc1 (stereo not given in full) | 6.19
28 | CC(CC(=O)Nc1ccc(NC(=O)[C@@H](N)CS)cc1C(=O)c1ccccc1)CC(C)(C)C (stereo not given in full) | 5.07
29 | N[C@@H](CS)C(=O)Nc1ccc(NC(=O)CCC(=O)O)c(C(=O)c2ccccc2)c1 | 6.15
30 | N[C@@H](CS)C(=O)Nc1ccc(NC(=O)CCCC(=O)O)c(C(=O)c2ccccc2)c1 | 6.26
31 | Cc1ccc(CS(=O)(=O)Nc2ccc(NC(=O)[C@@H](N)CS)cc2C(=O)c2ccccc2)cc1 | 7.00

system: HL-60; assay: Antiproliferative activity against HL60 cell line; assay type: functional; details: Homo sapiens
In short: (§1)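 Suspended human leukaemic lines (K-562, HL-60, THP-1) grown in RPMI 1640 with penicillin/streptomycin and 10% FBS. About 10 000 cells per well in bicarbonate medium without HEPES. Test substances added in serial twofold dilutions (1:2 to 1:1024). Incubation 72 h, 37 °C, 5% CO2, humidified. Cells counted electronically, each count the mean of three. GI50 read where the concentration–response curve crosses 50% of control counts.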

Row | SMILES | GI50 [nM]
32 | N[C@@H](CS)C(=O)Nc1ccc(NC(=O)Cc2ccc(Br)cc2)c(C(=O)c2ccccc2)c1 | 4200

system: K562; assay: Antiproliferative activity against K562 cell line; assay type: functional; details: Homo sapiens; in short: as §1

Row | SMILES | GI50 [nM]
33 | Cc1ccc(CC(=O)Nc2ccc(NC(=O)[C@@H](N)CS)cc2C(=O)c2ccccc2)cc1 | 8100
34 | N[C@@H](CS)C(=O)Nc1ccc(NC(=O)Cc2ccc(Br)cc2)c(C(=O)c2ccccc2)c1 | 7900

system: THP-1; assay: Antiproliferative activity against THP-1 cell line; assay type: functional; details: Homo sapiens; in short: as §1

Row | SMILES | GI50 [nM]
35 | N[C@@H](CS)C(=O)Nc1ccc(NC(=O)Cc2ccc(Br)cc2)c(C(=O)c2ccccc2)c1 | 14900
